From ChEMBL document CHEMBL4732207, “Design, Synthesis and Structure-Activity Relationship Studies of Glycosylated Derivatives of Marine Natural Product Lamellarin D” (Eur J Med Chem, 2021) come the findings set out here.

Converted amounts (≈) assume the structure as drawn. The source made the active and inactive calls. The calls are words filed in the database; no cut-off is given here.

The subject of one series is HGC-27. Put plainly: Cytotoxicity against human HGC-27 cells assessed as reduction in cell viability incubated for 72 hrs by MTT assay. Conditions: HGC-27, 72 h. In kind it is functional, cell-based. A digest of the protocol: (§1)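 Cells resuspended in DMEM plus 10% FBS and seeded at 5 000 cells/well. They were incubated overnight at 37 °C in 5% CO2, then exposed to serial dilutions for 72 h at 37 °C. Medium was replaced with fresh medium containing 0.5 mg/mL MTT for 4 h, formazan dissolved in DMSO, and A540 read. Proliferation = A540 treated/control ×100%. IC50 is the concentration inhibiting proliferation by 50%.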
For orientation: IC50 means the point on the concentration scale where inhibition reaches its midpoint. On to `COc1cc(-c2c3c4cc(OC)c(O[C@@H]5O[C@H](CO)[C@@H](O)[C@H](O)[C@H]5O)cc4oc(=O)c3n3ccc4cc(O)c(OC)cc4c23)ccc1O`, for which the IC50 was determined as 162 nM.
In the case of `COc1cc2c(ccn3c2c(-c2ccc(O[C@@H]4O[C@H](CO)[C@@H](O)[C@H](O)[C@H]4O)c(OC)c2)c2c4cc(OC)c(O[C@@H]5O[C@H](CO)[C@@H](O)[C@H](O)[C@H]5O)cc4oc(=O)c23)cc1O`, the IC50 turned out to be 7220 nM.
Still for that read-out and setting: with `COc1cc(-c2c3c4cc(OC)c(O[C@@H]5O[C@H](CO)[C@@H](O)[C@H](O)[C@H]5O)cc4oc(=O)c3n3ccc4cc(O[C@@H]5O[C@H](CO)[C@@H](O)[C@H](O)[C@H]5O)c(OC)cc4c23)ccc1O` the figure was 74 nM.
The same measure, in the same setting: with `COc1cc(-c2c3c4cc(OC)c(O)cc4oc(=O)c3n3ccc4cc(O[C@@H]5O[C@H](CO)[C@H](O)[C@H](O)[C@H]5O)c(OC)cc4c23)ccc1O` the figure was 114 nM.

The next series has as its system MDA-MB-231. In words: Induction of cell cycle arrest in human MDA-MB-231 cells assessed as increase in accumulation of G2/M phase incubated for 24 hrs by PI staining based flow cytometry analysis. In kind it is functional. Conditions: dose 10-50 nM. In outline: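 MDA-MB-231 cells (5 × 10^5) seeded in six-well plates, cultured overnight at 37 °C, then treated at 10, 20 or 50 nM for 24 h. Lamellarin D was the positive control at 20 and 50 nM. Cells were trypsinized, washed twice in PBS and fixed in 70% ethanol overnight at −20 °C. After washing, cells were stained with propidium iodide. Phase distribution was read by flow cytometry.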
Consider `COc1cc(-c2c3c4cc(OC)c(O[C@@H]5O[C@H](CO)[C@@H](O)[C@H](O)[C@H]5O)cc4oc(=O)c3n3ccc4cc(O)c(OC)cc4c23)ccc1O`, for which the Activity entry was “Dose-dependent effect”.

In a further series the test system is A549. Put plainly: Cytotoxicity against human A549 cells assessed as reduction in cell viability incubated for 72 hrs by MTT assay. The series is classed as functional, cell-based. Conditions: A549, 72 h. A digest of the protocol: as §1
In general terms: Tetrazolium assays rely on reduction of a dye to a coloured formazan, in cell work by metabolically active cells.
As for `COc1cc(-c2c3c4cc(OC)c(O[C@@H]5O[C@H](CO)[C@@H](O)[C@H](O)[C@H]5O)cc4oc(=O)c3n3ccc4cc(O)c(OC)cc4c23)ccc1O`, the IC50 was 3 nM.
Take `COc1cc2c(ccn3c2c(-c2ccc(O[C@@H]4O[C@H](CO)[C@@H](O)[C@H](O)[C@H]4O)c(OC)c2)c2c4cc(OC)c(O[C@@H]5O[C@H](CO)[C@@H](O)[C@H](O)[C@H]5O)cc4oc(=O)c23)cc1O`: the IC50 was determined as 16400 nM.
On the same count and under the same terms, with `COc1cc(-c2c3c4cc(OC)c(O[C@@H]5O[C@H](CO)[C@@H](O)[C@H](O)[C@H]5O)cc4oc(=O)c3n3ccc4cc(O[C@@H]5O[C@H](CO)[C@@H](O)[C@H](O)[C@H]5O)c(OC)cc4c23)ccc1O` the figure was 26 nM; with `COc1cc(-c2c3c4cc(OC)c(O)cc4oc(=O)c3n3ccc4cc(O[C@@H]5O[C@H](CO)[C@H](O)[C@H](O)[C@H]5O)c(OC)cc4c23)ccc1O`, 13 nM.

The next series relates to MDA-MB-231. In words: Induction of apoptosis in human MDA-MB-231 cells at 50 nM incubated for 24 hrs by annexin-V-FITC and PI staining based flow cytometry analysis. The series is classed as functional, cell-based.
Conditions: not given
(In general: In flow cytometry, cells or beads pass a laser one at a time.)
As to `COc1cc(-c2c3c4cc(OC)c(O[C@@H]5O[C@H](CO)[C@@H](O)[C@H](O)[C@H]5O)cc4oc(=O)c3n3ccc4cc(O)c(OC)cc4c23)ccc1O`, the outcome was Active.

Test system in the next series: not listed separately
In words: Aqueous solubility of compound in deionized water by HPLC-HRMS analysis. The series is classed as physicochemical. Conditions: buffer.
By solubility is commonly meant the concentration that dissolves in the medium under given conditions. A lower solubility goes with a poorly soluble substance. Consider `COc1cc(-c2c3c4cc(OC)c(O[C@@H]5O[C@H](CO)[C@@H](O)[C@H](O)[C@H]5O)cc4oc(=O)c3n3ccc4cc(O)c(OC)cc4c23)ccc1O`, for which the solubility was 0.002 µM (≈ 0.00132 µg/mL).
Regarding `COc1cc2c(ccn3c2c(-c2ccc(O[C@@H]4O[C@H](CO)[C@@H](O)[C@H](O)[C@H]4O)c(OC)c2)c2c4cc(OC)c(O[C@@H]5O[C@H](CO)[C@@H](O)[C@H](O)[C@H]5O)cc4oc(=O)c23)cc1O`, the solubility came out at 0.25755 µM (≈ 0.212 µg/mL).
Still for that read-out and setting: the figure for `COc1cc(-c2c3c4cc(OC)c(O[C@@H]5O[C@H](CO)[C@@H](O)[C@H](O)[C@H]5O)cc4oc(=O)c3n3ccc4cc(O[C@@H]5O[C@H](CO)[C@@H](O)[C@H](O)[C@H]5O)c(OC)cc4c23)ccc1O` is 0.18231 µM (≈ 0.15 µg/mL).
As for `COc1cc(-c2c3c4cc(OC)c(O)cc4oc(=O)c3n3ccc4cc(O[C@@H]5O[C@H](CO)[C@H](O)[C@H](O)[C@H]5O)c(OC)cc4c23)ccc1O`, the solubility is 0.23582 µM (≈ 0.156 µg/mL).

The subject of a further series is MDA-MB-231. In words: Cytotoxicity against human MDA-MB-231 cells assessed as reduction in cell viability incubated for 72 hrs by MTT assay. In kind it is functional, cell-based. Conditions: MDA-MB-231, 72 h. In outline: as §1
Regarding `COc1cc(-c2c3c4cc(OC)c(O[C@@H]5O[C@H](CO)[C@@H](O)[C@H](O)[C@H]5O)cc4oc(=O)c3n3ccc4cc(O)c(OC)cc4c23)ccc1O`, the IC50 worked out at 34 nM.
On the same count and under the same terms, the figure for `COc1cc2c(ccn3c2c(-c2ccc(O[C@@H]4O[C@H](CO)[C@@H](O)[C@H](O)[C@H]4O)c(OC)c2)c2c4cc(OC)c(O[C@@H]5O[C@H](CO)[C@@H](O)[C@H](O)[C@H]5O)cc4oc(=O)c23)cc1O` is 7370 nM.
On the same count and under the same terms, the figure for `COc1cc(-c2c3c4cc(OC)c(O[C@@H]5O[C@H](CO)[C@@H](O)[C@H](O)[C@H]5O)cc4oc(=O)c3n3ccc4cc(O[C@@H]5O[C@H](CO)[C@@H](O)[C@H](O)[C@H]5O)c(OC)cc4c23)ccc1O` is 36 nM; for `COc1cc(-c2c3c4cc(OC)c(O)cc4oc(=O)c3n3ccc4cc(O[C@@H]5O[C@H](CO)[C@H](O)[C@H](O)[C@H]5O)c(OC)cc4c23)ccc1O` it is 18 nM.

The target in another series is T1, DNA topoisomerase 1 (Homo sapiens) (UniProt P11387).
T1 sequence (whole entry): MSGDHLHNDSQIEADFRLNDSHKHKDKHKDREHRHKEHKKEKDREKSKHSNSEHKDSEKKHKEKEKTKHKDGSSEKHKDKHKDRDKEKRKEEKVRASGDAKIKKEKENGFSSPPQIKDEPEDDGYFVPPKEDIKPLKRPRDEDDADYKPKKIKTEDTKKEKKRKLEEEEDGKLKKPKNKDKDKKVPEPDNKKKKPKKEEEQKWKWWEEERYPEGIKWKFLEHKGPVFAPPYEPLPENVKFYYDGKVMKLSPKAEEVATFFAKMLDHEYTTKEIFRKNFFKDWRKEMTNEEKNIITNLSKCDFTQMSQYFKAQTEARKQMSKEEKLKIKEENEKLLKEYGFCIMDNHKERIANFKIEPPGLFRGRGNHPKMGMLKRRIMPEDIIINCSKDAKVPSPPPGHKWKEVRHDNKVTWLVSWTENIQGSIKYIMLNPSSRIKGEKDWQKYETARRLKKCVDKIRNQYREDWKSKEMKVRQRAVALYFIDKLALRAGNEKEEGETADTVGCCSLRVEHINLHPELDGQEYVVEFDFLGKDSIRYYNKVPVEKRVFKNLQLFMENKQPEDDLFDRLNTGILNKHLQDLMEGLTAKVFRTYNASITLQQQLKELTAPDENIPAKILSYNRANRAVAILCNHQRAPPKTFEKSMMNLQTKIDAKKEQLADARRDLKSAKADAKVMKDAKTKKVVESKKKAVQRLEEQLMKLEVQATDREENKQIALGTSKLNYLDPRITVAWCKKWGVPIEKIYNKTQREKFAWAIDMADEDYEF
Put plainly: Inhibition of topoisomerase 1 (unknown origin) assessed as reduction in relaxation of supercoiled plasmid pBR322 DNA at 10 uM incubated for 30 mins by agarose gel electrophoresis.
Conditions: not given
A digest of the protocol:
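Reaction mix held 10X Topo I buffer, supercoiled pBR322 (250 ng), Topo I (2 U) and compound at 10 µM, incubated 37 °C for 30 min. Stopped with 10% SDS, then proteinase K digestion for 30 min. Products run on 1% agarose without stain, post-stained with 4s Green for 50 min and imaged under UV. Read-out is loss of relaxation.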
For the molecule `COc1cc2c(ccn3c2c(-c2ccc(O[C@@H]4O[C@H](CO)[C@@H](O)[C@H](O)[C@H]4O)c(OC)c2)c2c4cc(OC)c(O[C@@H]5O[C@H](CO)[C@@H](O)[C@H](O)[C@H]5O)cc4oc(=O)c23)cc1O`, the inhibition result is “Active”.

The next series relates to HCT-116. Put plainly: Cytotoxicity against human HCT-116 cells assessed as reduction in cell viability incubated for 72 hrs by MTT assay. The series is classed as functional, cell-based. Conditions: HCT-116, 72 h. In outline:
as §1
Consider `COc1cc(-c2c3c4cc(OC)c(O[C@@H]5O[C@H](CO)[C@@H](O)[C@H](O)[C@H]5O)cc4oc(=O)c3n3ccc4cc(O)c(OC)cc4c23)ccc1O`, for which the IC50 was determined as 10 nM.
With `COc1cc2c(ccn3c2c(-c2ccc(O[C@@H]4O[C@H](CO)[C@@H](O)[C@H](O)[C@H]4O)c(OC)c2)c2c4cc(OC)c(O[C@@H]5O[C@H](CO)[C@@H](O)[C@H](O)[C@H]5O)cc4oc(=O)c23)cc1O`, the IC50 stood at 6770 nM.
The same measure, in the same setting: the figure for `COc1cc(-c2c3c4cc(OC)c(O[C@@H]5O[C@H](CO)[C@@H](O)[C@H](O)[C@H]5O)cc4oc(=O)c3n3ccc4cc(O[C@@H]5O[C@H](CO)[C@@H](O)[C@H](O)[C@H]5O)c(OC)cc4c23)ccc1O` is 40 nM.
For `COc1cc(-c2c3c4cc(OC)c(O)cc4oc(=O)c3n3ccc4cc(O[C@@H]5O[C@H](CO)[C@H](O)[C@H](O)[C@H]5O)c(OC)cc4c23)ccc1O`, the IC50 was 37 nM.

In a further series the test system is HepG2. Put plainly: Cytotoxicity against human HepG2 cells assessed as reduction in cell viability incubated for 72 hrs by MTT assay. In kind it is functional, cell-based. Conditions: HepG2, 72 h. In outline:
as §1
For `COc1cc(-c2c3c4cc(OC)c(O[C@@H]5O[C@H](CO)[C@@H](O)[C@H](O)[C@H]5O)cc4oc(=O)c3n3ccc4cc(O)c(OC)cc4c23)ccc1O`, the IC50 is 15 nM.
Same read-out and setting: with `COc1cc2c(ccn3c2c(-c2ccc(O[C@@H]4O[C@H](CO)[C@@H](O)[C@H](O)[C@H]4O)c(OC)c2)c2c4cc(OC)c(O[C@@H]5O[C@H](CO)[C@@H](O)[C@H](O)[C@H]5O)cc4oc(=O)c23)cc1O` the figure was 28800 nM.
Still for that read-out and setting: the figure for `COc1cc(-c2c3c4cc(OC)c(O[C@@H]5O[C@H](CO)[C@@H](O)[C@H](O)[C@H]5O)cc4oc(=O)c3n3ccc4cc(O[C@@H]5O[C@H](CO)[C@@H](O)[C@H](O)[C@H]5O)c(OC)cc4c23)ccc1O` is 118 nM; for `COc1cc(-c2c3c4cc(OC)c(O)cc4oc(=O)c3n3ccc4cc(O[C@@H]5O[C@H](CO)[C@H](O)[C@H](O)[C@H]5O)c(OC)cc4c23)ccc1O` it is 48 nM.
